According to ChEMBL document CHEMBL1126205, “Novel spirosuccinimides with incorporated isoindolone and benzisothiazole 1,1-dioxide moieties as aldose reductase inhibitors and antihyperglycemic agents” (1992):
Several values for one entry are separate records, joined by “and”; a condition that tells them apart may be missing. Equal entries are not always repeated. Values belong to the molecule of their own block, whether it stands above or below them. Activity calls are given as the source filed them. No cut-off for these calls is given here.

Columns and labels:
Rattus norvegicus [1] = assay: In vivo galactitol inhibitory activity measured by its ability to inhibit galactitol accumulation in lens at 50 mg/Kg/day; assay type: functional; conditions: Lens of camera-type eye
Method in brief: (§1)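 Rats (n = 6) fed 20% galactose for 4 days, with compound given in the diet at the stated mg/kg per day. Galactitol accumulation in lens, sciatic nerve or diaphragm is scored as percent inhibition versus the non-treated group, as means of 3–8 drug-treated tissue samples. Dunnett's multiple comparison test applies; NS means p > 0.05.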

Rattus norvegicus [2] = assay: In vivo galactitol inhibitory activity measured by its ability to inhibit galactitol accumulation in lens at 9 mg/Kg/day; assay type: functional; conditions: Lens of camera-type eye
Method in brief: (§2)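 Rats (n = 6) fed 20% galactose for 4 days, with compound given in the diet at the stated daily dose. Galactitol accumulation was measured in lens, sciatic nerve and diaphragm, and % inhibition was taken versus the nontreated group. Means are from three to eight drug-treated tissue samples. Dunnett's multiple comparison test was applied, with p > 0.05 reported as not significant.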

Rattus norvegicus [3] = assay: In vivo galactitol inhibitory activity measured by its ability to inhibit galactitol accumulation in diaphragm at 50 mg/Kg/day; assay type: functional; method in brief: as §1
Rattus norvegicus [4] = assay: In vivo galactitol inhibitory activity measured by its ability to inhibit galactitol accumulation in diaphragm at 6 mg/Kg/day; assay type: functional; method in brief: as §1
Rattus norvegicus [5] = assay: In vivo galactitol inhibitory activity measured by its ability to inhibit galactitol accumulation in lens at 3 mg/Kg/day; NS=Not significant (% Inhibition); assay type: functional, organism-based; conditions: Lens of camera-type eye; method in brief: as §1
Mus musculus = assay: Antihyperglycemic activity measured as percent decrease in mice plasma glucose at 100 mg/Kg/day; assay type: functional
Method in brief: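 Male db/db (C57BL/KsJ) mice, 4–6 per group, dosed at 100 mg/kg per day. Plasma glucose of the drug-treated group is expressed as percent decrease relative to a vehicle-treated control group. Values are mean ± SE, with p < 0.05 marked.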

Rattus norvegicus [6] = assay: In vivo galactitol inhibitory activity measured by its ability to inhibit galactitol accumulation in sciatic nerve at 9 mg/Kg/day; assay type: functional; method in brief: as §2
Rattus norvegicus [7] = assay: In vivo galactitol inhibitory activity measured by its ability to inhibit galactitol accumulation in lens at 6 mg/Kg/day; NS=Not significant (% Inhibition); assay type: functional, organism-based; conditions: Lens of camera-type eye; method in brief: as §1
Rattus norvegicus [8] = assay: In vivo galactitol inhibitory activity measured by its ability to inhibit galactitol accumulation in sciatic nerve at 50 mg/Kg/day; assay type: functional; method in brief: as §2
[9] = molecular target: Aldo-keto reductase family 1 member B1 (Bos taurus) (UniProt P16116); assay: In vitro aldose reductase inhibitory activity measured by NADPH-dependent inhibition of glyceraldehyde reduction in a partially purified bovine lens preparation at 10E-6 M
Method in brief: (§3)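 Aldose reductase partially purified from bovine lens. Inhibition of NADPH-dependent glyceraldehyde reduction is measured at the single stated concentration and reported as percent inhibition, the mean of two determinations.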

Rattus norvegicus [10] = assay: In vivo galactitol inhibitory activity measured by its ability to inhibit galactitol accumulation in sciatic nerve at 3 mg/Kg/day; NS=Not significant (% Inhibition); assay type: functional, organism-based; method in brief: as §2
Rattus norvegicus [11] = assay: In vivo galactitol inhibitory activity measured by its ability to inhibit galactitol accumulation in diaphragm at 3 mg/Kg/day; assay type: functional; method in brief: as §1
Rattus norvegicus [12] = assay: In vivo galactitol inhibitory activity measured by its ability to inhibit galactitol accumulation in sciatic nerve at 6 mg/Kg/day; NS=Not significant (% Inhibition); assay type: functional, organism-based; method in brief: as §2
Rattus norvegicus [13] = assay: In vivo galactitol inhibitory activity measured by its ability to inhibit galactitol accumulation in diaphragm at 9 mg/Kg/day; assay type: functional; method in brief: as §1
[14] = molecular target: Aldo-keto reductase family 1 member B1 (Bos taurus) (UniProt P16116); assay: In vitro aldose reductase inhibitory activity measured by NADPH-dependent inhibition of glyceraldehyde reduction in a partially purified bovine lens preparation at 10E-7 M; method in brief: as §3
Rattus norvegicus [15] = assay: In vivo galactitol inhibitory activity measured by its ability to inhibit galactitol accumulation in diaphragm at 73 mg/Kg/day; assay type: functional; method in brief: as §1
Rattus norvegicus [16] = assay: In vivo galactitol inhibitory activity measured by its ability to inhibit galactitol accumulation in lens at 66 mg/Kg/day; assay type: functional; conditions: Lens of camera-type eye; method in brief: as §2
Rattus norvegicus [17] = assay: In vivo galactitol inhibitory activity measured by its ability to inhibit galactitol accumulation in sciatic nerve at 73 mg/Kg/day; assay type: functional; method in brief: as §2
Rattus norvegicus [18] = assay: In vivo galactitol inhibitory activity measured by its ability to inhibit galactitol accumulation in lens at 10 mg/Kg/day; assay type: functional; conditions: Lens of camera-type eye; method in brief: as §1
Rattus norvegicus [19] = assay: In vivo galactitol inhibitory activity measured by its ability to inhibit galactitol accumulation in diaphragm at 81 mg/Kg/day; assay type: functional; method in brief: as §1
Rattus norvegicus [20] = assay: In vivo galactitol inhibitory activity measured by its ability to inhibit galactitol accumulation in lens at 6 mg/Kg/day; assay type: functional, Lens of camera-type eye; method in brief: as §1
Rattus norvegicus [21] = assay: In vivo galactitol inhibitory activity measured by its ability to inhibit galactitol accumulation in sciatic nerve at 81 mg/Kg/day; assay type: functional; method in brief: as §2
Rattus norvegicus [22] = assay: In vivo galactitol inhibitory activity measured by its ability to inhibit galactitol accumulation in lens at 81 mg/Kg/day; assay type: functional; conditions: Lens of camera-type eye; method in brief: as §2
Rattus norvegicus [23] = assay: In vivo galactitol inhibitory activity measured by its ability to inhibit galactitol accumulation in lens at 10 mg/Kg/day; NS=Not significant (% Inhibition); assay type: functional; conditions: Lens of camera-type eye; method in brief: as §1
Rattus norvegicus [24] = assay: In vivo galactitol inhibitory activity measured by its ability to inhibit galactitol accumulation in diaphragm at 79 mg/Kg/day; assay type: functional; method in brief: as §1
Rattus norvegicus [25] = assay: In vivo galactitol inhibitory activity measured by its ability to inhibit galactitol accumulation in sciatic nerve at 79 mg/Kg/day; assay type: functional; method in brief: as §2
Rattus norvegicus [26] = assay: In vivo galactitol inhibitory activity measured by its ability to inhibit galactitol accumulation in lens at 53 mg/Kg/day; assay type: functional, Lens of camera-type eye; method in brief: as §1
Rattus norvegicus [27] = assay: In vivo galactitol inhibitory activity measured by its ability to inhibit galactitol accumulation in lens at 79 mg/Kg/day; assay type: functional; conditions: Lens of camera-type eye; method in brief: as §2
Rattus norvegicus [28] = assay: In vivo galactitol inhibitory activity measured by its ability to inhibit galactitol accumulation in lens at 25 mg/Kg/day; assay type: functional, Lens of camera-type eye; method in brief: as §1

inhibition [9]: 83%
inhibition [14]: 38%
Compound: CN1C(=O)c2cc(Cl)c(Cl)cc2C12CC(=O)NC2=O (stereo not drawn)
inhibition in vivo at 50 mg/kg/day (Rattus norvegicus [1]): 71%
inhibition in vivo at 9 mg/kg/day (Rattus norvegicus [2]): 10%
inhibition in vivo at 50 mg/kg/day (Rattus norvegicus [3]): 90%
inhibition in vivo at 6 mg/kg/day (Rattus norvegicus [4]): 44%
inhibition (Rattus norvegicus [5]): inactive
Decrease (Mus musculus): 31%
inhibition in vivo at 9 mg/kg/day (Rattus norvegicus [6]): 25%
inhibition (Rattus norvegicus [7]): inactive
inhibition in vivo at 50 mg/kg/day (Rattus norvegicus [8]): 94%
inhibition (Rattus norvegicus [10]): inactive
inhibition in vivo at 3 mg/kg/day (Rattus norvegicus [11]): 25%
inhibition (Rattus norvegicus [12]): inactive
inhibition in vivo at 9 mg/kg/day (Rattus norvegicus [13]): 57%

inhibition [9]: 21%
inhibition [14]: 0%
Compound: CCN1C(=O)c2ccccc2C12CC(=O)NC2=O (stereo not drawn)
inhibition in vivo at 73 mg/kg/day (Rattus norvegicus [15]): 62%
inhibition in vivo at 66 mg/kg/day (Rattus norvegicus [16]): 25%
inhibition in vivo at 73 mg/kg/day (Rattus norvegicus [17]): 47%

inhibition [9]: 72%
inhibition [14]: 21%
Compound: CN1C(=O)c2cc(Cl)ccc2C12CC(=O)NC2=O (stereo not drawn)
inhibition in vivo at 10 mg/kg/day (Rattus norvegicus [18]): 34%
inhibition in vivo at 81 mg/kg/day (Rattus norvegicus [19]): 81%
inhibition in vivo at 6 mg/kg/day (Rattus norvegicus [20]; Rattus norvegicus, Lens of camera-type eye): 31%
inhibition (Rattus norvegicus [5]): inactive
Decrease (Mus musculus): <15%
inhibition in vivo at 81 mg/kg/day (Rattus norvegicus [21]): 77%
inhibition in vivo at 81 mg/kg/day (Rattus norvegicus [22]): 54%
inhibition (Rattus norvegicus [7]): inactive
inhibition (Rattus norvegicus [23]): inactive

Compound: CN1C(=O)c2ccc(Cl)cc2C12CC(=O)NC2=O (stereo in doubt; 32)
inhibition in vivo at 79 mg/kg/day (Rattus norvegicus [24]): 92%
inhibition in vivo at 79 mg/kg/day (Rattus norvegicus [25]): 80%
Inhibition (Rattus norvegicus [20]): 28% and 53%
Inhibition (Rattus norvegicus [26]): 69% and 92% and 90%
Decrease (Mus musculus): <15%
inhibition in vivo at 79 mg/kg/day (Rattus norvegicus [27]): 81%
Inhibition (Rattus norvegicus [28]): 51% and 84% and 81%
